Kir21 block = blocks the mouse Kir2.1 inward-rectifier potassium channel. B-score at 10 µM. 0.85% of 310,000 active. AID 1672. P35561. HEK293-Kir2.1, FluxOR thallium flux fluorescence; hits give low values;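 active means fluorescence ratio B-score at or below minus 3 SD of library scores, with starting-brightness B-score within 2 SD, cut at about -4.2 in these data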;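 further: channel flux triggered by added potassium and thallium sulfate stimulus; B-score of peak minus minimum fluorescence over baseline after thallium stimulus; more negative B-score means stronger Kir2.1 block with less thallium influx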
KCNQ1 pot = human KCNQ1 channel potentiation or activation. P51787. 0.35% of 310,000 active. B-score at 10 µM. CHO-K1 KCNQ1, thallium flux FluxOR fluorescence; hits give high values;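 active means fluorescence ratio B-score, a plate-corrected score, at least three library SD, with initial intensity B-score within 5 SD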
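assay system = CHO-K1 cells stably expressing KCNQ1 | medium = assay buffer, equal DMSO in all wells | timing = 37 °C overnight plating, 90-min dark dye load, 20-min compound pretreatment | measured by = kinetic FluxOR thallium fluorescence, 10-s 1-Hz baseline, 110-s post-stimulus read | measure = fluorescence change relative to baseline, converted to B score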
KCNK3 block = human KCNK3 channel inhibition, primary screen. O14649. CHO-KCNK3 thallium flux, FluxOR fluorescence; hits give low values. B-score at 10 µM. 0.84% of 340,000 active. AID 602410;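 active means B-score under library mean minus 4 SD, starting fluorescence ratio at most library mean plus 5 SD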;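 further: more negative B-score means stronger inhibition of thallium flux through KCNK3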
hERG protect = compounds protecting human hERG from proarrhythmic drug block; Q12809; 0.51% of 310,000 active; activation (rescue from dofetilide block), less the hit threshold, % at 10 µM; CHO-hERG, FluxOR thallium flux, dofetilide IC70 present; AID 1511;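 active means activation above the mean of controls blocked by dofetilide plus 5 SD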;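 further: thallium influx through hERG after potassium depolarization seen as dye fluorescence rise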
KCNK9 block = inhibitors of human KCNK9 two-pore domain potassium channel; Q9NPC2; HEK293 KCNK9, FluxOR thallium flux fluorescence; hits give low values; B-score at 10 µM; 1.2% of 310,000 active; AID 488922;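 active means ratio B-score over 3 SD below the library mean, with starting fluorescence within 5 SD of its mean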;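 further: negative B-score means less thallium flux so channel inhibition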
KCNQ1 block = human KCNQ1 channel inhibition | 1.3% of 310,000 active | B-score at 10 µM | CHO-K1 KCNQ1, FluxOR thallium flux fluorescence; hits give high values | P51787;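 active means compounds whose thallium flux B-score, printed positive for inhibition, exceeds three library SD while starting fluorescence stays within three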;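 further: channel opened by potassium depolarization with thallium stimulus after 20 min compound exposure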
KCNQ1 block val = reconfirmed blocker of the human KCNQ1 potassium channel. shares compounds with KCNQ1 block. KCNQ1 cell line, FluxOR thallium flux fluorescence. inhibition, % at 10 µM. 93% of 1,600 active. AID 588353;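 active means primary screen active, with duplicate mean exceeding buffer control mean plus 3 SD of buffer wells, cut at about 28% in these data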;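 further: 0% = buffer control ratio and 100% = XE991 inhibitor control ratio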
CHO KCNQ1 ctr = activity in parental CHO cells lacking KCNQ1; shares compounds with KCNQ1 block; parental CHO-K1, FluxOR thallium flux fluorescence ratio; hits give low values; zero means no signal rise above baseline; fluorescence ratio (Tl flux) at 10 µM; 21% of 1,600 active; AID 588366;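 active means mean of duplicate thallium-flux fluorescence ratios in parental host cells more than 5 SD below the buffer control mean, cut at about 0.38 in these data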;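 further: ratio is peak minus minimum fluorescence divided by baseline fluorescence; actives read low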
KCNQ1 ephys val = confirmation of human KCNQ1 potassium channel inhibitors by electrophysiology. KCNQ1-CHO cells, automated patch clamp current. shares compounds with KCNQ1 block. 20% of 490 active. calls only at 10 µM;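 active means KCNQ1 current drop exceeding 3 SD of negative control wells, seen in both duplicate runs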;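 further: steady state current during a 2 s step from -80 to +40 mV; negative values mean current inhibition and positive values mean potentiation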
KCNQ2 inh = KCNQ1 inhibitor that also blocks rat KCNQ2 channel; shares compounds with KCNQ1 block; KCNQ2 cells, FluxOR thallium flux fluorescence; inhibition, % at 10 µM; 71% of 1,600 active;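 active means mean percent inhibition of the KCNQ2 thallium signal more than 5 SD above the buffer-only control wells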;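 further: KCNQ2 expressed in CHO cells; 0% = buffer control wells and 100% = XE-991 inhibitor control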
KCNQ1-KCNE1 inh = KCNQ1 inhibitor that also blocks human KCNQ1/KCNE1 channel; inhibition, % at 10 µM; KCNQ1/KCNE1 cells, FluxOR thallium flux fluorescence; shares compounds with KCNQ1 block; 77% of 1,600 active;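 active means mean percent inhibition of duplicate wells above the buffer-only control mean plus 3 SD of those controls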;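 further: 0% = buffer only wells and 100% = XE-991 inhibitor control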
Target sequence (P51787 whole entry, looked up): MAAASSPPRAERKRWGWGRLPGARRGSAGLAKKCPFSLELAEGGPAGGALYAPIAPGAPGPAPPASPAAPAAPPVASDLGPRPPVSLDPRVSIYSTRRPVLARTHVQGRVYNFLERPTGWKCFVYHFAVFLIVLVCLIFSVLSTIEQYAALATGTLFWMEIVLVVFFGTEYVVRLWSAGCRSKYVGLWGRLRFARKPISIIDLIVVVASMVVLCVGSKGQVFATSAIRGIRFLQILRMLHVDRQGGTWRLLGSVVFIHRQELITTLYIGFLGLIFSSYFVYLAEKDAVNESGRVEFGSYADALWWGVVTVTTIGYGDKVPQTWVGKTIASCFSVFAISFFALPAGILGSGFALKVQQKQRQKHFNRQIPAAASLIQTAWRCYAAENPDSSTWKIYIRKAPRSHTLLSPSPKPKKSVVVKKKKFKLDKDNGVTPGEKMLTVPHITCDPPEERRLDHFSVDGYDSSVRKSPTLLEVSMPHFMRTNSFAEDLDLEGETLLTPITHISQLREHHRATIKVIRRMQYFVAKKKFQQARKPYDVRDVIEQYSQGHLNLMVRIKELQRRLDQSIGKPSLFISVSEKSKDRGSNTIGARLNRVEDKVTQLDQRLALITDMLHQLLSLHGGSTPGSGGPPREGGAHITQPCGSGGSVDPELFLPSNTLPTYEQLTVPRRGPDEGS
* marks the source's active call; other numbers are inactive results. This is a sample that favours compounds with a hit; in the whole collection about 3.7% have one here.

`CN(C(=O)COC(=O)CNC(=O)c1sc2ccccc2c1Cl)C1CCS(=O)(=O)C1` (centres undefined) gave KCNK3 block inactive.
O=C(NCCCCc1ccccc1)Nc1cccc(F)c1 was read as Kir21 block -0.53, KCNQ1 pot inactive, KCNK3 block inactive, hERG protect -15, KCNK9 block inactive, KCNQ1 block 6*, KCNQ1 block val 61*, CHO KCNQ1 ctr 0.52, KCNQ2 inh inactive and KCNQ1-KCNE1 inh 36%*.
Cn1c(SCc2cccc([N+](=O)[O-])c2)nc2ccccc2c1=O was read as KCNK3 block inactive.
O=C(CN1C(=O)NC2(CCCC2)C1=O)NNC(=O)c1ccccc1 was read as Kir21 block 1.5, KCNQ1 pot inactive, KCNK3 block inactive, hERG protect -13, KCNK9 block inactive and KCNQ1 block inactive.
`Cc1nc(Sc2ccccc2)c(C#N)cc1-c1ccccc1` gave Kir21 block -0.82, KCNQ1 pot inactive, KCNK3 block inactive, hERG protect -17, KCNK9 block inactive, KCNQ1 block 6*, KCNQ1 block val 95*, CHO KCNQ1 ctr 0.42, KCNQ1 ephys val active, KCNQ2 inh 105%* and KCNQ1-KCNE1 inh 136%*.
`Cc1onc(-c2c(F)cccc2Cl)c1C(=O)OCC(=O)NC(N)=O` gave Kir21 block 1.8, KCNQ1 pot inactive, KCNK3 block inactive, hERG protect -10, KCNK9 block inactive and KCNQ1 block inactive.
Screening CCOC(=O)C1CCN(S(=O)(=O)c2ccc3[nH]c4c(c3c2)CCCC4)CC1 returned Kir21 block 0.34, KCNQ1 pot inactive, KCNK3 block inactive, hERG protect -10, KCNK9 block inactive, KCNQ1 block 6*, KCNQ1 block val 102*, CHO KCNQ1 ctr 0.5, KCNQ1 ephys val active, KCNQ2 inh 67%* and KCNQ1-KCNE1 inh 102%*.
`O=C(CCN1CCCC1Cc1ccccc1)c1ccc2c(c1)OCCO2` (centres undefined) gave Kir21 block -0.19, KCNQ1 pot inactive, KCNK3 block inactive, hERG protect -11, KCNK9 block inactive, KCNQ1 block 7*, KCNQ1 block val 82*, CHO KCNQ1 ctr 0.42, KCNQ2 inh 78%* and KCNQ1-KCNE1 inh 100%*.
`Cc1ccc(CNC(=S)NC2CCC(C(C)(C)C)CC2)cc1` (centres undefined) gave Kir21 block -2.6, KCNQ1 pot inactive, KCNK3 block inactive, hERG protect -19, KCNK9 block inactive, KCNQ1 block 13*, KCNQ1 block val 108*, CHO KCNQ1 ctr 0.45, KCNQ1 ephys val inactive, KCNQ2 inh 84%* and KCNQ1-KCNE1 inh 80%*.
For COc1cccc(NC(=O)Nc2ccc(C)c(Cl)c2)c1 the results were Kir21 block 0.12, KCNQ1 pot inactive, KCNK3 block inactive, hERG protect -9, KCNK9 block inactive, KCNQ1 block 6*, KCNQ1 block val 76*, CHO KCNQ1 ctr 0.52, KCNQ2 inh inactive and KCNQ1-KCNE1 inh inactive.
For O=C(CCN1CCc2ccccc21)c1ccc2c(c1)OCCO2 the results were Kir21 block 0.86, KCNQ1 pot inactive, KCNK3 block inactive, hERG protect -8, KCNK9 block inactive and KCNQ1 block inactive.
Screening COc1ccc(OC)c(S(=O)(=O)NCc2cn3c(C)csc3n2)c1 returned Kir21 block 0.56, KCNQ1 pot inactive, KCNK3 block inactive, hERG protect -8, KCNK9 block inactive and KCNQ1 block inactive.
`COc1ccccc1NC(=O)C(Sc1ccccc1)c1ccccc1` (centres undefined) gave Kir21 block 0.69, KCNQ1 pot inactive, KCNK3 block inactive, hERG protect -11, KCNK9 block inactive, KCNQ1 block 10*, KCNQ1 block val 84*, CHO KCNQ1 ctr 0.4, KCNQ2 inh 112%* and KCNQ1-KCNE1 inh 88%*.
Screening Cc1ccc(NC(=O)Nc2ccc(F)cc2)cc1Cl returned Kir21 block 0.7, KCNQ1 pot inactive, KCNK3 block inactive, hERG protect -7, KCNK9 block inactive, KCNQ1 block 10*, KCNQ1 block val 70*, CHO KCNQ1 ctr 0.45, KCNQ2 inh 61%* and KCNQ1-KCNE1 inh inactive.
C/C(Nc1ccc(Cl)cc1)=C1/CCOC1=O was read as KCNK3 block inactive.
`Fc1ccc2[nH]c3c(c2c1)CN(C(=S)NCc1ccccc1)CC3` gave Kir21 block -0.12, KCNQ1 pot inactive, KCNK3 block inactive, hERG protect -14, KCNK9 block inactive, KCNQ1 block 7*, KCNQ1 block val 100*, CHO KCNQ1 ctr 0.49, KCNQ1 ephys val inactive, KCNQ2 inh 102%* and KCNQ1-KCNE1 inh 88%*.
`CCOC(=O)C1CCN(c2ncnc3c2oc2ccc(Cl)cc23)CC1` gave Kir21 block 1.8, KCNQ1 pot inactive, KCNK3 block inactive, hERG protect -14, KCNK9 block inactive, KCNQ1 block 7*, KCNQ1 block val 62*, CHO KCNQ1 ctr 0.55, KCNQ2 inh 94%* and KCNQ1-KCNE1 inh inactive.
`Cc1ccc(OCCN2CCN(c3ncnc4sc(C)c(C)c34)CC2)cc1` gave Kir21 block -2.8, KCNQ1 pot inactive, KCNK3 block -11*, hERG protect -19, KCNK9 block inactive, KCNQ1 block 11*, KCNQ1 block val 126*, CHO KCNQ1 ctr 0.37*, KCNQ2 inh 140%* and KCNQ1-KCNE1 inh 108%*.

Compound activity from PubChem BioAssay.
